Key:
[1] = Antiproliferative activity against human HNO 97 cell line assessed as growth inhibition at 100 ug/mL incubated for 48 hrs by SRB assay relative to control; format: functional; conditions: read-out: GI
Procedure, shortened: (§1)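 SRB assay: cells seeded at 3×10^3/well, allowed 24 h to attach, then exposed to 100 µg/mL for 48 h, three wells per concentration, DMSO 1% v/v vehicle control. Cells fixed with 20% trichloroacetic acid and stained with 0.4% SRB, then OD read at 570 nm. Survival fraction taken as treated OD/control OD.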

HeLa = assay: Antiproliferative activity against human HeLa cells assessed as growth inhibition at 100 ug/mL incubated for 48 hrs by SRB assay relative to control; format: functional; conditions: read-out: GI; procedure, shortened: as §1
[2] = Cytotoxicity against human oral epithelial cells (OEC) assessed as growth inhibition at 100 ug/mL incubated for 48 hrs by SRB assay relative to control; format: toxicity, cell-based, Oral epithelial cell; conditions: at 100 µg/mL, read-out: GI; procedure, shortened: as §1
Caco-2 = assay: Antiproliferative activity against human Caco-2 cells assessed as growth inhibition at 100 ug/mL incubated for 48 hrs by SRB assay relative to control; format: functional; conditions: read-out: GI; procedure, shortened: as §1
HepG2 [3] = assay: Antiproliferative activity against human HepG2 cells assessed as growth inhibition at 100 ug/mL incubated for 48 hrs by SRB assay relative to control; format: functional; conditions: read-out: GI; procedure, shortened: as §1
MG-63 = assay: Antiproliferative activity against human MG-63 cells assessed as growth inhibition at 100 ug/mL incubated for 48 hrs by SRB assay relative to control; format: functional; conditions: read-out: GI; procedure, shortened: as §1
Huh-7 = assay: Antiproliferative activity against human Huh-7 cells assessed as growth inhibition at 100 ug/mL incubated for 48 hrs by SRB assay relative to control; format: functional; conditions: read-out: GI; procedure, shortened: as §1
FaDu = assay: Antiproliferative activity against human FaDu cells assessed as growth inhibition at 100 ug/mL incubated for 48 hrs by SRB assay relative to control; format: functional; conditions: read-out: GI; procedure, shortened: as §1
HCT-116 [4] = assay: Antiproliferative activity against human HCT-116 cells assessed as growth inhibition at 100 ug/mL incubated for 48 hrs by SRB assay relative to control; format: functional; conditions: read-out: GI; procedure, shortened: as §1
MDA-MB-468 = assay: Antiproliferative activity against human MDA-MB-468 cells assessed as growth inhibition at 100 ug/mL incubated for 48 hrs by SRB assay relative to control; format: functional; conditions: read-out: GI; procedure, shortened: as §1
[5] = Cytotoxicity against HSF cells assessed as growth inhibition at 100 ug/mL incubated for 48 hrs by SRB assay relative to control; format: toxicity, cell-based; conditions: human, at 100 µg/mL, read-out: GI; procedure, shortened: as §1
A-375 [6] = assay: Antiproliferative activity against human A-375 cells assessed as growth inhibition at 100 ug/mL incubated for 48 hrs by SRB assay relative to control; format: functional; conditions: read-out: GI; procedure, shortened: as §1
MCF7 = assay: Antiproliferative activity against human MCF7 cells assessed as growth inhibition at 100 ug/mL incubated for 48 hrs by SRB assay relative to control; format: functional; conditions: read-out: GI; procedure, shortened: as §1
HCT-116 [7] = assay: Cytotoxicity against human HCT-116 cells assessed as inhibition of cell growth incubated for 48 hrs by SRB assay; format: functional, cell-based; conditions: HCT-116, 48 h
Procedure, shortened: (§2)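 Cells plated at 3×10^3/well and left 24 h to attach. Treated at 12.5, 25, 50 and 62.5 µg/mL for 48 h, three wells per concentration, with DMSO (1% v/v) vehicle control. Fixed with 20% TCA, stained with 0.4% SRB, OD read at 570 nm. Survival fraction = treated OD/control OD. IC50 from sigmoidal dose-response curve fitting.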

HepG2 [8] = assay: Cytotoxicity against human HepG2 cells assessed as inhibition of cell growth incubated for 48 hrs by SRB assay; format: functional, cell-based; conditions: HepG2, 48 h; procedure, shortened: as §2
A-375 [9] = assay: Cytotoxicity against human A-375 cells assessed as inhibition of cell growth incubated for 48 hrs by SRB assay; format: functional, cell-based; conditions: A-375, 48 h; procedure, shortened: as §2
[10] = Cytotoxicity against human HNO 97 cell line assessed as inhibition of cell growth incubated for 48 hrs by SRB assay; format: functional, cell-based; conditions: HNO 97, 48 h; procedure, shortened: as §2

| SMILES | inhibition of growth at 100 µg/mL [1] [%] | inhibition of growth at 100 µg/mL (HeLa) [%] | inhibition at 48 h, 100 ug/mL [2] [%] | inhibition of growth at 100 µg/mL (Caco-2) [%] | inhibition of growth at 100 µg/mL (HepG2 [3]) [%] | inhibition of growth at 100 µg/mL (MG-63) [%] | inhibition of growth at 100 µg/mL (Huh-7) [%] | inhibition of growth at 100 µg/mL (FaDu) [%] | inhibition of growth at 100 µg/mL (HCT-116 [4]) [%] | inhibition of growth at 100 µg/mL (MDA-MB-468) [%] | inhibition at 48 h, 100 ug/mL [5] [%] | inhibition of growth at 100 µg/mL (A-375 [6]) [%] | inhibition of growth at 100 µg/mL (MCF7) [%] | IC50 (HCT-116 [7]) [µM] | IC50 (HepG2 [8]) [µM] | IC50 (A-375 [9]) [µM] | IC50 [10] [µM] |
| --- | --- | --- | --- | --- | --- | --- | --- | --- | --- | --- | --- | --- | --- | --- | --- | --- | --- |
| COc1cccc(/C=N/NC(=O)c2nnn(-c3ccc([N+](=O)[O-])cc3)c2C)c1OC | 54 | 52 | 36 | 32 | 56 | 44 | 56 | 56 | 56 | 56 | 19 | 75 | 63 | – | – | – | – |
| Cc1c(C(=O)N/N=C/c2ccccc2)nnn1-c1ccc(Br)cc1 | 89 | 79 | 23 | 37 | 72 | 75 | 67 | 83 | 87 | 65 | 4 | 72 | 87 | 16.9 | – | – | – |
| COc1cc(/C=N/NC(=O)c2nnn(-c3ccc(Br)cc3)c2C)cc(OC)c1OC | 68 | 60 | 52 | 64 | 76 | 67 | 75 | 73 | 82 | 76 | 51 | 60 | 72 | – | – | – | – |
| Cc1c(C(=O)N/N=C/c2ccccc2)nnn1-c1ccc(F)cc1 | 74 | 52 | 16 | 20 | 54 | 68 | 37 | 70 | 74 | 44 | 14 | 42 | 80 | – | – | – | – |
| COc1ccc(/C=N/NC(=O)c2nnn(-c3ccc(F)cc3)c2C)cc1OC | 84 | 78 | 33 | 49 | 81 | 84 | 65 | 89 | 81 | 65 | 21 | 82 | 87 | – | – | – | – |
| COc1cc(/C=N/NC(=O)c2nnn(-c3ccc([N+](=O)[O-])cc3)c2C)cc(OC)c1OC | 68 | 29 | 39 | 60 | 44 | 40 | 74 | 70 | 35 | 70 | 28 | 50 | 49 | – | – | – | – |
| COc1cc(/C=N/NC(=O)c2nnn(-c3ccc(Cl)cc3)c2C)cc(OC)c1OC | 74 | 42 | 25 | 53 | 43 | 38 | 78 | 69 | 64 | 59 | 34 | 63 | 50 | – | – | – | – |
| COc1cccc(/C=N/NC(=O)c2nnn(-c3ccc(Br)cc3)c2C)c1OC | 77 | 68 | 19 | 47 | 69 | 63 | 70 | 79 | 69 | 63 | 35 | 73 | 60 | – | – | – | – |
| COc1cccc(/C=N/NC(=O)c2nnn(-c3ccc(F)cc3)c2C)c1OC | 69 | 45 | 13 | 36 | 49 | 42 | 68 | 70 | 64 | 52 | 9 | 71 | 78 | – | – | – | – |
| COc1cc(/C=N/NC(=O)c2nnn(-c3ccc(F)cc3)c2C)cc(OC)c1OC | 79 | 56 | 32 | 58 | 79 | 63 | 75 | 72 | 73 | 72 | 38 | 85 | 68 | 18.8 | 35.7 | 13.2 | 15.7 |
| COc1cccc2c1C(=O)c1c(O)c3c(c(O)c1C2=O)C[C@@](O)(C(=O)CO)C[C@@H]3O[C@H]1C[C@H](N)[C@H](O)[C@H](C)O1 [DOXORUBICIN] | 59 | 76 | 41 | 71 | 72 | 51 | 63 | 61 | 76 | 73 | 42 | 52 | 69 | 10.5 | 11 | 14.5 | 9.01 |
| COc1ccc(/C=N/NC(=O)c2nnn(-c3ccc(Br)cc3)c2C)cc1OC | 86 | 65 | 28 | 40 | 59 | 42 | 53 | 69 | 63 | 54 | 20 | 77 | 86 | – | – | – | – |
